Source: PubChem
Compounds with a hit are over-represented: about 5.9% of the library has one in this group of screens.
T cruzi growth-1 – T. cruzi proliferation inhibition; T. cruzi beta-gal in NIH3T3, GalScreen luminescence, 90 h; inhibition, % at 8.34 µM; 77,000 compounds, 5.9% hits; AID 624255;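 active = mean inhibition above about 93%, with at least 55% of replicates each passing it, limit read from the data, passing the limit was not always enough; inconclusive = only one of those two conditions holds; inactive = neither condition holds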
Pf Dd2 growth – P. falciparum Dd2 growth inhibition | activity change, % at 10 µM | 94,000 compounds, 2.3% hits | AID 1159554 | SYBR Green, 72 h; active compounds read low; in the data active = activity change below about -80%; inconclusive = no clear call, values can overlap the other calls
IDH1 mut inh – IDH1 R132H (human) inhibition; O75874; IDH1 R132H reductase, diaphorase/resazurin fluorescence, 60 min; inhibition, % at 10 µM; 70,000 compounds, 0.18% hits; in the data active = inhibition above about 34%; inconclusive = no clear call, values can overlap the other calls; inactive = below about 11%;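 note: 0% = DMSO and 100% = no enzyme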
Target sequence (O75874 whole entry R132H): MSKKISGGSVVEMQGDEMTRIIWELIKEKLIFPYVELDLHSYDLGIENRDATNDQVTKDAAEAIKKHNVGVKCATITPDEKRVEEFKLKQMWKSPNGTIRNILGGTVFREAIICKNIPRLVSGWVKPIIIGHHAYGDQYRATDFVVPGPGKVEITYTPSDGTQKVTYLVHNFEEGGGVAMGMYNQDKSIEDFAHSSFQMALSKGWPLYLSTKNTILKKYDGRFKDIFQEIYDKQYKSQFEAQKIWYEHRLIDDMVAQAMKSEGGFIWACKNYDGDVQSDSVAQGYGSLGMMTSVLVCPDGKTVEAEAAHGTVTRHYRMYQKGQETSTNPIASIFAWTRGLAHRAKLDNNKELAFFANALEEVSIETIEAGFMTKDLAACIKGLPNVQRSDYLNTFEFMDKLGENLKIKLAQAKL
GASC1 inh – inhibitors of human demethylase GASC-1 KDM4C; inhibition, % at 12.5 µM; GST-KDM4C 2-372, H3K9me3 peptide, LANCE TR-FRET; 96,000 compounds, 0.15% hits; Q9H3R0;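 active = mean replicate inhibition above about 25%, with at least 55% of replicates also reaching it, limit read from the data, passing the limit was not always enough; inconclusive = only one of those two conditions met; inactive = neither condition met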
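material = GST-tagged GASC-1 (JMJD2C) catalytic fragment, aa 2-372 | amount = enzyme final amount 10 nM | medium = HEPES buffer, pH 7.5, plus ascorbate | also added = H3K9me3 peptide substrate, Fe(II), 2-oxoglutarate | dosing = single dose | times = 30 min demethylation and 1 h detection at room temperature | detection = LANCE TR-FRET | read-out basis = Fall in 671/618 emission ratio as inhibition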
T cruzi growth-2 – blocks T. cruzi growth in NIH3T3 host cells | shares compounds with T cruzi growth-1 | T. cruzi beta-gal in NIH3T3, GalScreen luminescence, 90 h | inhibition, % at 8.35 µM | 5,600 compounds, 72% hits;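 active = mean replicate inhibition above about 95% and at least 55% of replicates individually reaching it, limit read from the data; inconclusive = only one of the two criteria is met; inactive = neither criterion is met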
T cruzi growth-3 – inhibitors of T. cruzi proliferation. shares compounds with T cruzi growth-1. T. cruzi beta-gal in NIH3T3, GalScreen luminescence, 90 h. inhibition, % at 2.09 µM. 5,600 compounds, 21% hits. AID 651740;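 active = mean inhibition above about 95%, with at least 55% of replicates also reaching it, limit read from the data; inconclusive = meets just one of the two conditions; inactive = meets neither condition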;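 note: plate controls were neutral control median for no effect and positive control median for full effect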
3T3 cytotox – NIH/3T3 (mouse) viability loss; NIH/3T3 viability, CellTiter-Glo ATP luminescence, 90 h; cytotoxicity (signal decrease), % at 8.35 µM; shares compounds with T cruzi growth-1; 5,600 compounds, 14% hits;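 active = mean signal decrease across replicates above about 35% based on untreated-well scatter, with enough replicates individually passing, limit read from the data; inconclusive = no rule stated though some were filed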;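 note: 0% = median of neutral control wells and 100% = median of positive control wells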
NIH3T3 tox 2 – cytotoxicity in mouse NIH/3T3 fibroblasts | shares compounds with T cruzi growth-1 | NIH/3T3 viability, CellTiter-Glo ATP luminescence, 90 h | inhibition, % at 24.9 µM | 5,600 compounds, 56% hits;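 active = mean loss of cell viability signal at or above a set limit, and enough replicates individually reaching it; inconclusive = meets only the mean limit or only the replicate share; inactive = meets neither condition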;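 note: 0% = median of neutral control wells and 100% = median of positive control wells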
Numbers without * were called inactive; ? = inconclusive; nt = no result given; + = active, no number.

SMILES	T cruzi growth-1	Pf Dd2 growth	IDH1 mut inh	GASC1 inh	T cruzi growth-2	T cruzi growth-3	3T3 cytotox	NIH3T3 tox 2
O=C(Cc1ccccc1)N1CCCCN2[C@H](CO)[C@@H](c3ccc(C#CC4(O)CCCC4)cc3)[C@@H]2C1	37.9	-5.0	nt	-0.7	nt	nt	nt	nt
O=C(Cc1cccnc1)N1CCCCN2[C@H](C1)[C@H](c1ccc(/C=C/c3ccccc3)cc1)[C@@H]2CO	93.5	-9.8	nt	-1.5	nt	nt	nt	nt
O=C(Cc1ccncc1)N1CCCCN2[C@@H](CO)[C@H](c3ccc(C#Cc4ccccc4F)cc3)[C@@H]2C1	112.5*	-42.1	nt	-0.3	112.0*	79.1	49.8*	103.8*
COC1CC(OC2C(C)OC(OC3C(C)OC(OC4C(C)OC(O[C@H]5CC[C@@]6(C)C(=CC[C@]7(O)C6CC(OC(=O)c6ccccc6)[C@@]6(C)[C@]7(O)CC[C@@]6(O)C(C)=O)C5)CC4OC)CC3OC)CC2OC)OC(C)C1O (some centres not stated)	nt	nt	0.5	nt	nt	nt	nt	nt
N#Cc1cccc(-c2ccc([C@H]3[C@@H](CO)N4CCCCN(C(=O)Cc5ccncc5)C[C@H]34)cc2)c1	80.6	-24.4	nt	-1.3	nt	nt	nt	nt
O=C(Cc1ccccc1)N1CCCCN2[C@@H](CO)[C@H](c3ccc(C#Cc4ccccc4)cc3)[C@@H]2C1	111.1*	-59.7	nt	?	108.3*	104.9*	43.2*	103.1*
O=C(Cc1ccccc1)N1CCCCN2[C@H](CO)[C@H](c3ccc(C#CC4(O)CCCC4)cc3)[C@H]2C1	99.9*	-10.5	nt	-1.2	61.9	53.2	-7.8	30.4*
COC(=O)[C@H]1[C@H](CO)[C@H]2Cn3c(ccc(-c4ccccc4)c3=O)[C@@H]1N2CC1CCCC1	nt	-7.9	nt	-0.6	nt	nt	nt	nt
CN(C)CC#Cc1ccc([C@@H]2[C@@H](CO)N3CCCCN(C(=O)Cc4ccccn4)C[C@H]23)cc1	114.0*	-16.5	nt	3.9	47.6	15.1	15.8	1.1
COc1ccc(C#Cc2ccc([C@@H]3[C@H]4CN(C(=O)Cc5ccccc5)CCCCN4[C@H]3CO)cc2)cc1	98.7*	-46.3	nt	-0.9	93.4	103.3*	2.6	105.4*
COC(=O)[C@H]1[C@H](CO)[C@H]2Cn3c(ccc(C4=CCCCC4)c3=O)[C@@H]1N2Cc1ccccn1	100.8*	8.4	nt	4.0	-19.9	-4.3	-4.1	3.8
CN(C)CC#Cc1ccc([C@@H]2[C@H](CO)N3CCCCN(C(=O)Cc4ccccn4)C[C@@H]23)cc1	113.8*	3.7	nt	4.8	14.6	24.0	-0.6	5.7
CC1CCC/C=C/C2CC(O)CC2C(O)/C=C\C(=O)O1 (configuration not stated)	nt	nt	1.0	nt	nt	nt	nt	nt
O=C(Cc1ccccn1)N1CCCCN2[C@H](C1)[C@@H](c1ccc(C#Cc3ccccc3)cc1)[C@@H]2CO	99.0*	-55.6	nt	-1.3	104.7*	51.3	41.4*	104.1*
CCCC#Cc1ccc([C@@H]2[C@@H](CO)N3CCCCN(C(=O)Cc4ccccn4)C[C@@H]23)cc1	110.4*	-55.4	nt	0.9	?	57.3	22.5	13.0
O=C(Cc1ccncc1)N1CCCCN2[C@H](CO)[C@@H](c3ccc(-c4ccncc4)cc3)[C@H]2C1	116.2*	17.0	nt	-0.5	-13.0	-10.8	7.5	4.6
COc1ccc(C#Cc2ccc([C@@H]3[C@@H](CO)N4CCCCN(C(=O)Cc5ccncc5)C[C@H]34)cc2)cc1	110.6*	-50.9	nt	0.3	106.7*	80.7	31.3	105.8*
O=C1NC(=O)C(CCc2ccncc2)(CCc2ccncc2)C(=O)N1c1ccccc1F	nt	nt	6.1	nt	nt	nt	nt	nt
COc1cc2c(cc1O)C1Cc3ccc(OC)c(O)c3CN1CC2 (configuration not stated)	nt	nt	-0.3	nt	nt	nt	nt	nt
CN(C)CC#Cc1ccc([C@@H]2[C@@H](CO)N3CCCCN(C(=O)Cc4ccccn4)C[C@@H]23)cc1	90.9	-3.7	nt	2.7	nt	nt	nt	nt
